Assay outcomes from PubChem.
Lmaj promast: reduces viability of Leishmania major promastigotes. resazurin fluorescence viability. 200,000 tested, 9% active. AID 1063. inhibition, % at 10 µM; in the data active = inhibition above about 50%;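 note: promastigotes grown with compound for 44 hours at 28 °C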
WT yeast gro inh: growth inhibition of WT yeast, mitochondrial fusion screen | mitochondrial fusion phenotypic screen, WT strain | inhibition, % at 10 µM | 190,000 tested, 2.1% active; in the data active = inhibition above about 58%; tested in S. cerevisiae
Diaphorase inh: diaphorase inhibition or chemical oxidation counter-screen; diaphorase resazurin-to-resorufin fluorescence, NADH, 16 min; bacterial (C. kluyveri) enzyme, not human; inhibition, % at 20 µM; 190,000 tested, 0.69% active;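 active = primary screen inhibition at 20 µM above a set limit, cut at about 50% in these data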;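 note: plate controls were DMSO with full reaction for no effect and wells lacking NADH for full effect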
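System: Diaphorase enzyme from Clostridium kluyveri | Amount: Enzyme working solution with 0.14 U/mL diaphorase | Benchmarks: No-NADH positive control and DMSO neutral control | Signal: Fluorescence of resorufin formed from resazurin, Ex 544/Em 590 nm | Schedule: 16-min room-temperature incubation before reading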
ROMK mod: modulates human ROMK potassium channel activity; AID 1918; Tet-inducible ROMK, thallium flux fluorescence; actives lie on both sides; B-score at 10 µM; 130,000 tested, 2% active; P48048;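 active = signal ratio slope over the read window, or its plate-corrected B-score, at least 3 SD from the plate mean, either direction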;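 note: B-score of the F/F0 ratio slope over 7 to 12 s after thallium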
Target sequence (P48048 whole entry, looked up): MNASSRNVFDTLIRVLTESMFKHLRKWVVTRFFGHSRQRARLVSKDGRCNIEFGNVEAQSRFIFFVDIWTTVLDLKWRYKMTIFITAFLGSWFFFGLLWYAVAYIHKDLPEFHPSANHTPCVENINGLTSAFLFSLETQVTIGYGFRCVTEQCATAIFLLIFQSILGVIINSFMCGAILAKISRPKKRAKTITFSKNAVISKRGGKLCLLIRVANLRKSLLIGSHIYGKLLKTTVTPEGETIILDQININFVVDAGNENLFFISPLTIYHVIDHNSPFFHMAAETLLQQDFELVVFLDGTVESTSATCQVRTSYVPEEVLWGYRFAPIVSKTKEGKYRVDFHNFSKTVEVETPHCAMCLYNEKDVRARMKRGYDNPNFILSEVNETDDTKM
Diaph act CS: diaphorase activation or chemical reduction counter-screen; activation factor at 20 µM; Diaphorase/resazurin coupled assay, resorufin fluorescence, 16 min; hits give high values; 1 = vehicle wells, 0 = NADH-free wells; AID 1229; 190,000 tested, 0.005% active;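 active = diaphorase activity raised at least twofold by the compound at 20 µM; inactive = activation factor below 2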
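Material: purified diaphorase enzyme from Clostridium kluyveri; Also added: 0.114 mM NADH and 0.1 mM resazurin, final amounts; Doses: single compound dose of 20 µM, 1% DMSO final; Times: 16 min enzyme reaction, ambient temperature; Detection: resorufin fluorescence, excitation 544 nm, emission 590 nm; Measure: increased resorufin signal from activators or reducing compounds.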
Cl transport mod: KCC2 (human) Cl- transport modulation; KCC2 cells, thallium flux FluoZin-2 fluorescence; B-score of Tl+ flux slope (higher = more flux/activation; lower = inhibition) at 10 µM; AID 1456; 190,000 tested, 2.2% active; Q9H2X9;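 active = thallium flux slope and its plate-corrected score both differing from the plate sample mean at a set confidence after two filtering rounds, in either direction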;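 note: slope of fluorescence scaled to starting intensity during 10 to 20 s after thallium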
Active calls of the source: *; x = not tested or not shown. Hits are enriched below; roughly 12% of the tested compounds scored in any of these assays.

SMILES | Lmaj promast | WT yeast gro inh | Diaphorase inh | ROMK mod | Diaph act CS | Cl transport mod
CC(C)(C)OC(=O)N1CCC(C(=O)N[C@@H](Cc2ccccc2)C(=O)O)CC1 | -3 | 3 | 3 | -0.42 | 1 | -0.29
O=C(CSc1ccccc1C(=O)O)NC12CC3CC(CC(C3)C1)C2 | x | x | x | x | x | 0.26
CCCOc1ccc(C(=O)CCC(=O)OCC(=O)Nc2ccc(Oc3ccccc3)cc2)cc1 | -5 | 4 | 18 | x | 0.8 | 0.3
Cc1nn(-c2ccccc2)c(Cl)c1C(=O)OC(C)C(=O)NC(=O)NC1CCCCC1 (stereo not given) | 2 | 69* | 11 | x | 0.9 | -0.93
CCn1c(SCC(=O)Nc2nccs2)nnc1-c1ccc(C)cc1 | 0 | -17 | 10 | x | 0.9 | -1.3
COc1ccc(N2CCN(CC(=O)Nc3c(C)cc(C)cc3C)CC2)cc1 | 79* | 17 | 20 | x | 0.8 | x
Cc1[nH]nc2c1C(c1ccoc1)C(C#N)=C(N)O2 (stereo not given) | 24 | -14 | x | -3.2 | x | -0.47
CCN1CCN(c2cc(C(C)(C)C)nc3c(-c4ccccc4)c(C)nn23)CC1 | 96* | 94* | 11 | x | 0.9 | 1.7
Cc1ccc(-c2nnn(CC(=O)N(c3ccccc3F)C(C(=O)NC3CCCC3)c3ccco3)n2)o1 (stereo not given) | 12 | -14 | 27 | 0.018 | 0.7 | 0.12
C=CCN(CC=C)CC(O)Cn1c2ccccc2c2ccccc21 (stereo not given) | 26 | 31 | 1 | x | 1 | -0.35
COc1cccc(NC(=O)Nc2ccc3c(c2)N(C)C(=O)CS3)c1 | 59* | 0 | 0 | -1.8 | 1 | 0.11
O=C(/C=C(\c1ccccc1)n1cncn1)c1ccccc1 | 7 | -10 | 6 | 0.49 | 0.9 | 0.94
Cc1ccc(CCN=c2c([N+](=O)[O-])nn(-c3ccccc3)n2O)cc1 | 47 | -6 | 10 | 0.041 | 0.9 | 0.67
Cc1c(Cl)cccc1NC(=S)/C(=C(\[O-])c1ccc(Cl)s1)[n+]1ccccc1 | 64* | 25 | 6 | 0.48 | 0.9 | 0.67
O=C(CCC(=O)c1ccc(F)cc1)Nc1cccc(S(=O)(=O)Nc2cccc(Cl)c2)c1 | 69* | -36 | 19 | 0.33 | 0.8 | -0.56
Cc1ccccc1NC(=S)N/N=C1\CC(C)(C)Oc2ccc(O)cc21 | 84* | -6 | 34 | 0.44 | 0.7 | 0.25
COc1ccc2ccccc2c1C1CC(=O)N2CN(C)CSC2=C1C#N (stereo not given) | 0 | 4 | 52* | x | 0.5 | 0.52
Cc1cc2oc(C(=O)Nc3ccc(S(N)(=O)=O)cc3)c(C)c2cc1Cl | -9 | -2 | -1 | x | 1 | x
COc1ccc(C(=O)CSc2n[nH]c(-c3ccncc3)n2)cc1[N+](=O)[O-] | 56* | -7 | 16 | -0.4 | 0.8 | 0.28
Cc1ccc(-n2c(C)cc(/C=N/NC(N)=S)c2C)cc1 | 100* | -19 | 13 | x | 0.9 | 0.14
O=S(=O)(Cc1ccc(Cl)cc1)N1CCN(Cc2ccc3c(c2)OCO3)CC1 | x | x | x | x | x | -0.18
CCn1ccnc1CN1CCc2c([nH]c3ccccc23)C1C1CCCCC1 (stereo not given) | 40 | 65* | x | 0.16 | x | x
Cc1cc(C(=O)Nc2ccccc2C(=O)N2CCCCC2)ccc1[N+](=O)[O-] | -2 | 16 | 12 | -0.59 | 0.9 | -0.3
COC(=O)C1(S(=O)(=O)c2ccc(C)cc2)CCOCC1 | -3 | -10 | 17 | x | 0.8 | -0.016
Cn1c(=O)n(C)c2cc([N+](=O)[O-])c(N3CCN(S(=O)(=O)c4ccc(C(C)(C)C)cc4)CC3)cc21 | 70* | 74* | 19 | x | 0.8 | x
SMILES | Lmaj promast | WT yeast gro inh | Diaphorase inh | ROMK mod | Diaph act CS | Cl transport mod
OC1CCCN(Cc2cccc3ccccc23)C1 (stereo not given) | -5 | -20 | 13 | 0.17 | 0.9 | -0.62
CC/C(Cc1ccccc1)=N\NC(=O)c1cc(C)oc1C | -11 | -17 | 44 | x | 0.6 | -0.16
CCCc1ccc(-c2cc(C(=O)NC3=NCCS3)c3ccccc3n2)cc1 | 6 | 80* | 2 | x | 1 | 0.43
O=C(COC(=O)c1cccc(NS(=O)(=O)c2ccc(F)c(F)c2)c1)NC(=O)NC1CCCC1 | 0 | -12 | 24 | x | 0.8 | -2.6
COc1cc(/C=N/n2c(-c3ccc4c(c3)NC(=O)CO4)csc2=Nc2cccc(C)c2)ccc1O | 92* | 30 | 20 | 0.28 | 0.8 | -0.022
CCCn1c2ccccc2c2nnc(SCC(=O)OC)nc21 | -1 | 26 | 14 | -0.55 | 0.9 | -1.3
O=C(NCCN1CCOCC1)C1CCN(S(=O)(=O)N2CCCC2)CC1 | 2 | -9 | 10 | 0.87 | 0.9 | -0.14
CCOC(=O)c1c(CN2CCCCC2)n(C)c2cc(Br)c(OC)cc12 | 99* | 23 | 11 | x | 0.9 | x
Cc1ccc(NC2(C#N)C(=O)Nc3ccccc32)cc1C (stereo not given) | 8 | -11 | 7 | 0.027 | 0.9 | -2.1
Cc1ccc(N(CC(=O)NCCc2ccc(F)cc2)S(=O)(=O)c2ccc(Cl)c([N+](=O)[O-])c2)c(C)c1 | 54* | 18 | 15 | x | 0.9 | -0.58
Cc1c(Nc2nc3ccccc3nc2N2CCN(c3ccccc3)CC2)c(=O)n(-c2ccccc2)n1C | 53* | 16 | -5 | -0.037 | 1 | -0.98
CN(CCN1CCOCC1)Cc1nc(-c2ccccc2)no1 | 90* | -3 | 4 | 0.071 | 1 | -0.042
COc1ccc(/C=C/c2nc3ccccc3n2Cc2ccccc2OC)cc1 | 65* | 75* | 14 | x | 0.9 | -0.54
CCOc1ccc(-n2c(-c3ccc(OC)cc3)c[n+]3c2CCCCC3)cc1 | 100* | 12 | 5 | x | 1 | 0.97
CC(=O)NC(=S)Nc1cccc(S(=O)(=O)NC2=NCCC2)c1 | -7 | -1 | 17 | 0.73 | 0.8 | 0.64
O=C(N/N=C/c1ccc[nH]1)c1ccccc1OCc1ccccc1Cl | 33 | 11 | 29 | -1.4 | 0.7 | -1.9
O=C(OC(c1ccccc1)c1nccc2ccccc12)c1cc([N+](=O)[O-])cc([N+](=O)[O-])c1 (stereo not given) | 98* | 56 | 10 | x | 0.9 | -0.6
O=C(Nc1nnc(-c2ccc(F)cc2)s1)Nc1ccccc1F | x | x | x | 0.7 | x | -0.56
CCCc1cc(=O)[nH]c(SCC(=O)c2cc(C)n(-c3c(C)n(C)n(-c4ccccc4)c3=O)c2C)n1 | -10 | -7 | 8 | -0.19 | 0.9 | -0.7
CCNc1nc(N)nc(Oc2ccc(OCCOc3ccc(Cl)cc3Cl)nn2)n1 | 98* | 8 | 22 | x | 0.8 | -1.7
CCOC(=O)c1ccc(N=C2C(=S)N(c3ccc(C(=O)OCC)cc3)C(=N)N2/N=C/c2ccccc2)cc1 | 100* | 21 | -1 | 0.39 | 1 | -0.37
Cc1cccc(Nc2nc(N)c([N+](=O)[O-])c(N3CCC(C)CC3)n2)c1 | 15 | 32 | 31 | 0.36 | 0.7 | -0.0013
CCN1/C(=C2/SC(=S)NC2=O)Sc2ccccc21 | 77* | 2 | 12 | -0.097 | 0.9 | 0.82
CN(C)c1ccc(-c2nc3n(n2)C(c2cccnc2)C2=C(CC(C)(C)CC2=O)N3)cc1 (stereo not given) | 92* | 46 | 16 | x | 0.8 | -1.1
